Hits are enriched below; roughly 2.5% of the tested compounds scored in any of these assays.
SENP1 inh: human SENP1 catalytic domain inhibitors, primary screen, biochemical, FRET, uHTS; AID 624204, 2012; inhibition, % at 10 µM; 0.21% of 360,000 active; recombinant SENP1 catalytic domain, CyPet-SUMO1-YPet FRET cleavage;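 active = inhibition at least 30% at 10 µM, raw YFP signal under a set limit, fluorescence ratio 0.5 to 1.5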
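Controls: no-enzyme wells low, DMSO-plus-enzyme wells high control. Test system: human recombinant His6-tagged SENP1 catalytic domain enzyme. Reagent: SFCypet-SUMO1-SFYpet FRET protein substrate, 25 nM final. Doses: one dose per compound, 10 µM, 0.5% DMSO. Detection: FRET, CFP and YFP emission. Timing: 50 min reaction at room temperature.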
SENP8 block-1: human SENP8 protease inhibitors, primary screen, biochemical, fluorescence, Nedd8 protein substrate, uHTS. AID 602440, 2012. 0.64% of 360,000 active. recombinant SENP8. Sentrin-specific protease 8 (Homo sapiens), Q96LD8. inhibition, % at 20 µM; in the data active = inhibition mostly above about 40%, no sharp cut-off; inactive = mostly below about 27%
SENP7 inh: SENP7 protease inhibitors, primary screen, biochemical, luminescence, uHTS; recombinant SENP7, Z-RLRGG-aminoluciferin luminescence, 40 min; inhibition, % at 5 µM; 1.5% of 330,000 active;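 active = inhibition above about 50% at the single test dose, limit read from the data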
SENP6 inh: SENP6 protease inhibitors, primary screen, biochemical, luminescence, uHTS; Recombinant SENP6 catalytic domain, aminoluciferin luminescence; inhibition, % at 10 µM; 1.8% of 330,000 active;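 active = inhibition above about 50% at the single tested dose, limit read from the data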
Target sequence (Q9GZR1 628-1112 limits assumed): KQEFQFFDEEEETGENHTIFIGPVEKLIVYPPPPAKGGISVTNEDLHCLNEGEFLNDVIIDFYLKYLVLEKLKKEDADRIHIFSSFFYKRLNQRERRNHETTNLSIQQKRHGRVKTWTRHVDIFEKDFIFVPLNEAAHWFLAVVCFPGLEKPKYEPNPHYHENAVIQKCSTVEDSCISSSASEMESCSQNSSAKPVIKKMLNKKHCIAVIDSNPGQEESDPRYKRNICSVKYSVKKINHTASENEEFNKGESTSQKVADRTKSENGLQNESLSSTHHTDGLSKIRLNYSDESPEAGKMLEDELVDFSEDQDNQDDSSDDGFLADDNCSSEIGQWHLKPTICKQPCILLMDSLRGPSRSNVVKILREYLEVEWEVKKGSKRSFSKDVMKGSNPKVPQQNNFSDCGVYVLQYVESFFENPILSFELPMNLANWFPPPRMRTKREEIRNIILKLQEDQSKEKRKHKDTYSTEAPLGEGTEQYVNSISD
SENP8 block-2: SENP8 protease inhibitors, primary screen, biochemical, luminescence | inhibition, % at 10 µM | purified SENP8, Z-RLRGG-aminoluciferin cleavage | 1.2% of 330,000 active | Sentrin-specific protease 8 (Homo sapiens), Q96LD8 | AID 2540, 2010; in the data active = inhibition above about 50%
SENP8 confirm: SENP8 protease inhibitors, retest, confirmation, biochemical, luminescence, single concentration; shares compounds with SENP7 inh; Recombinant SENP8, Z-RLRGG-aminoluciferin luminescence, 60 min; inhibition, % at 12.5 µM; 40% of 6,200 active; AID 488912, 2010;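 active = mean inhibition across replicates above about 50%, limit read from the data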
SENP6 confirm: SENP6 protease inhibitors, confirmation, biochemical, luminescence, single concentration | shares compounds with SENP7 inh | recombinant SENP6, Z-RLRGG-aminoluciferin luminescence | 58% of 6,200 active | inhibition, % at 12.5 µM
SENP7 conf: SENP7 protease inhibitors, retest, confirmation, biochemical, luminescence, single concentration | inhibition, % at 12.5 µM | shares compounds with SENP7 inh | recombinant SENP7, Z-RLRGG-aminoluciferin luminescence, 40 min | 69% of 6,200 active
Casp3 select: caspase-3 protease inhibitors, confirmation, selectivity assay for SENP inhibitor project, biochemical, single concentration; inhibition, % at 12.5 µM; 60% of 6,200 active; shares compounds with SENP7 inh; purified caspase-3, Z-DEVD-aminoluciferin luminescence, 60 min;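 active = mean inhibition above about 50%, limit read from the data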
Target sequence (P42574 28-227 limits assumed): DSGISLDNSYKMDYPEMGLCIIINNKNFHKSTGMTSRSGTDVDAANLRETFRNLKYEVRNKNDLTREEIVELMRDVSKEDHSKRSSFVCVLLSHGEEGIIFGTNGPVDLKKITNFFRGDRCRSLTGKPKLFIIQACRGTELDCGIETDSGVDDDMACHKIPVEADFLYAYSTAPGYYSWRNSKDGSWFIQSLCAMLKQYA
Luc interf: interferes with luciferase luminescence in SENP counter-screen. shares compounds with SENP7 inh. Pre-incubated SENP8/Z-RLRGG-aminoluciferin, luciferase luminescence interference. inhibition, % at 12.5 µM. 39% of 6,200 active. AID 488919;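 active = mean inhibition above about 50% when retested at one dose, limit read from the data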
Numbers stand for hits; – = inactive; · = no result shown.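 Rule for the calls, unless noted: active = mean inhibition above about 50% in the one-dose retest (limit read from the data); inactive = the rest.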

SMILES | SENP1 inh | SENP8 block-1 | SENP7 inh | SENP6 inh | SENP8 block-2 | SENP8 confirm | SENP6 confirm | SENP7 conf | Casp3 select | Luc interf
Cc1cc(C)c(NN=c2c(=O)c3ccccc3c2=O)c(C)c1 | – | – | – | – | – | · | · | · | · | ·
CCOc1cc(/C=C2/SC(=S)N(CC(=O)O)C2=O)ccc1OC(=O)c1cccs1 | – | – | – | – | – | · | · | · | · | ·
O=C1/C(=C/c2ccc(F)cc2)CCC1C1CCCC1 (stereo not given) | – | – | 62.2 | – | 62.4 | – | – | – | 53.8 | –
C=C(C)CNC(=S)N/N=C/c1ccc([N+](=O)[O-])cc1 | – | – | – | – | – | · | · | · | · | ·
Cc1nnsc1C(=O)N/N=C/c1ccc(OC(F)(F)F)cc1 | – | – | 55 | – | – | – | – | – | – | –
C/C(=N\NC(=O)c1ccccc1O)c1c(O)cc(C)oc1=O | – | – | 69 | 81 | 62 | – | – | – | – | –
CC(=O)Nc1cccc(NC(=O)C(=O)Nc2ccc3c(c2)N(C(=O)C2CC2)CCC3)c1 | – | – | 50.1 | 58.5 | – | – | – | 74.8 | 65.1 | –
COc1cc(/C=C2\OC(=O)c3c(OC)cccc32)ccc1O | – | – | – | 64 | – | – | – | 82 | 58 | 68
Oc1ccc(/C=C/c2ccnc3ccccc23)cc1 | – | – | – | 61.4 | – | – | – | 74.5 | – | –
COc1ccc(C(=O)Nc2ccc3c(c2)OCCO3)cc1 | – | – | – | 73 | 70 | 81 | 81 | 97 | 91 | 83
O=C(Nc1ccc(Cl)cc1)Nc1ccccc1C(=O)NCc1ccco1 | – | – | 96 | 91 | 84 | 80 | 81 | 99 | 78 | 78
Cc1ccc(-c2noc(CSc3ccccc3)n2)cc1 | – | – | 52 | 76 | – | 51 | 60 | 81 | – | –
OCCOc1ccc(CN2CCN(CCCc3ccccc3)C(CCO)C2)cc1 (stereo not given) | – | – | – | – | – | · | · | · | · | ·
CSc1nsc(/C=C/Nc2ccc(C(=O)O)cc2)c1C#N | – | – | – | 58 | – | – | 68 | 89 | 57 | –
COc1ccccc1OCCNC(=O)c1cccc(S(=O)(=O)NCc2ccccc2)c1 | – | – | – | – | – | · | · | · | · | ·
O=C(c1ccc(Br)cc1)c1cc2ccc(O)cc2oc1=O | – | – | 51 | 90 | 92 | 92 | 95 | 101 | 96 | 95
Cc1c(NC(=S)N/N=C\c2ccccc2O)c(=O)n(-c2ccccc2)n1C | – | – | – | – | – | · | · | · | · | ·
Cc1cc2[nH]c(=O)cc(-c3ccccc3)n2n1 | – | – | – | – | – | · | · | · | · | ·
COC(=O)CC1N(S(=O)(=O)c2ccc(C)cc2)c2ccccc2C1(C(=O)OC)C(=O)OC (stereo not given) | – | – | · | · | · | · | · | · | · | ·
COc1ccc(-c2csc(Nc3cccc(C)n3)n2)cc1C | – | – | · | · | · | · | · | · | · | ·
C/C(CCC(C)C)=N\Nc1ccc(S(N)(=O)=O)cc1[N+](=O)[O-] | – | – | – | – | – | · | · | · | · | ·
Cc1ccccc1NC(=O)c1cc2ccccc2o1 | – | – | 71 | 85 | 67 | 71 | 70 | 92 | 85 | 79
O=[N+]([O-])c1ccccc1/C=N/Nc1nccnc1Cl | – | – | – | – | – | · | · | · | · | ·
COc1ccc2c(c1OC)C(=O)OC2Nc1nc(-c2cc3cc([N+](=O)[O-])ccc3oc2=O)cs1 (stereo not given) | – | – | 65 | 60 | 52 | – | – | – | – | –
O=[N+]([O-])c1cccc(-c2nnc(-c3ccc4c(c3)OCO4)o2)c1 | – | – | 65 | – | – | – | – | – | – | –
SMILES | SENP1 inh | SENP8 block-1 | SENP7 inh | SENP6 inh | SENP8 block-2 | SENP8 confirm | SENP6 confirm | SENP7 conf | Casp3 select | Luc interf
Cc1nc2nc(C)c(C)nc2nc1C | – | – | · | · | · | · | · | · | · | ·
O=C(NC1CCCCCC1)c1cc2ccccc2oc1=O | – | – | 56 | 73 | – | 50 | 60 | 68 | 63 | –
COc1ccc(-c2nnc(SCc3ccccc3F)o2)cc1 | – | – | 67 | 69 | 53 | 68 | 70 | 89 | – | 51
C/C(=N\Nc1ccc([N+](=O)[O-])cc1)c1ccco1 | – | – | 69.8 | 74.3 | 57.9 | – | 50.6 | 83.5 | – | –
O=C(Nc1cccc(S(=O)(=O)N2CCCC2)c1)[C@H]1C[C@H](O)[C@@H](CO)O1 | – | – | · | · | · | · | · | · | · | ·
COc1ccc(-c2nc3cc([N+](=O)[O-])ccc3o2)cc1 | – | – | 77 | – | – | – | – | – | 59 | –
CCCOc1ccc(-c2nc(SCc3ccccc3)[nH]c(=O)c2C#N)cc1OC | – | – | – | – | – | · | · | · | · | ·
NC(=S)NN=C1c2ccccc2-c2ccccc21 | – | – | – | – | – | · | · | · | · | ·
N/C(=N\OC(=O)c1ccc(Cl)cc1)c1cccnc1 | – | – | 67.3 | 72.0 | – | 62.3 | 59.0 | 85.5 | 82.7 | 65.9
O=C(OCc1cccc(C(F)(F)F)c1)c1cc(S(=O)(=O)N2CCOCC2)ccc1F | – | – | – | – | – | · | · | · | · | ·
Clc1ccccc1-c1nnc2sc(-c3ccc4c(c3)OCO4)nn12 | – | – | – | – | – | · | · | · | · | ·
COc1ccc(NC(=O)C2Cc3c(-c4cccc(C(N)=O)c4)ccnc3O2)cc1 (stereo not given) | – | – | · | · | · | · | · | · | · | ·
O=C(Nc1ccc(OC(=O)c2ccco2)cc1)c1ccco1 | – | – | 85.8 | 82.8 | – | 66.9 | 61.7 | 90.3 | 53.1 | 79.5
COc1ccc(Cl)cc1S(=O)(=O)NCc1cccs1 | – | – | – | – | – | · | · | · | · | ·
CCN(C(=O)COC(=O)c1cc(-c2ccc3cc(OC)ccc3c2)nc2ccccc12)C1CCS(=O)(=O)C1 (stereo not given) | · | · | 92.4 | 93.7 | 88.8 | – | 74.3 | – | 77.1 | –
COc1ccccc1N1CC(C(=O)Nc2ccc3c(c2)OCO3)CC1=O (stereo not given) | – | – | – | – | – | · | · | · | · | ·

Source: PubChem BioAssay (Sanford-Burnham Center for Chemical Genomics)
